Measurements published in ChEMBL document CHEMBL5303300, “EUbOPEN Chemogenomics Library - Multiplex” (2023).
Where “and” joins values, the source holds several entries; their conditions need not be identical. Equal entries are not always repeated.

System: U2OS
Assay: Multiplex assay against U2OS
Format: toxicity, cell-based
Conditions: human, number of replicates 2
How it was run: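 Phenotypes for tubulin, mitochondrial mass and membrane permeability are expressed as per cents of healthy-nucleus cells. Cells were stained live at seeding with Hoechst33342, BioTracker Green Microtubule Cytoskeleton Dye, MitoTracker Red and Annexin V Alexa Fluor 680, then imaged after compound addition on a CQ1 microscope at 37°C and 5% CO2. Machine-learning gating in CellPathfinder separated Hoechst high-intensity objects from normal cells, divided normal cells by nuclear state (healthy, pyknosed, fragmented) and divided pyknosed cells into mitotic or apoptotic.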

[1] = 12 h, 1 µM, compound concentration 1 uM
[2] = 12 h, 10 µM, compound concentration 10 uM
[3] = 24 h, 1 µM, compound concentration 1 uM
[4] = 24 h, 10 µM, compound concentration 10 uM
[5] = 48 h, 1 µM, compound concentration 1 uM
[6] = 48 h, 10 µM, compound concentration 10 uM

## COc1ccc(F)c(F)c1C(=O)c1cnc(NC2CCN(S(C)(=O)=O)CC2)nc1N [RG-547]
[1]
  Population Apoptotic (%): 25% and 66%
  Population Fragmented Nuclei (%): 21% and 7%
  Population Healthy Nuclei (%): 68% and 81%
  Population Hoechst High Intensity Objects (%): 0% and 1%
  Population Membrane Permeable-Phenotype (%): 7% and 3%
  Population Mitochondria Different-Phenotype (%): 3% and 2%
  Population Mitotic Cells (%): 75% and 33%
  Population Normal (%): 100% and 98%
  Population Pyknosed Nuclei (%): 10%
  Population Tubulin-Different-Phenotype (%): 69% and 80%
[2]
  Population Apoptotic (%): 77% and 70%
  Population Fragmented Nuclei (%): 20% and 12%
  Population Healthy Nuclei (%): 44% and 42%
  Population Hoechst High Intensity Objects (%): 0% and 1%
  Population Membrane Permeable-Phenotype (%): 9% and 14%
  Population Mitochondria Different-Phenotype (%): 0% and 6%
  Population Mitotic Cells (%): 22% and 30%
  Population Normal (%): 100% and 98%
  Population Pyknosed Nuclei (%): 36% and 44%
  Population Tubulin-Different-Phenotype (%): 72% and 57%
[3]
  Population Apoptotic (%): 57% and 70%
  Population Fragmented Nuclei (%): 13% and 9%
  Population Healthy Nuclei (%): 66% and 77%
  Population Hoechst High Intensity Objects (%): 0%
  Population Membrane Permeable-Phenotype (%): 4%
  Population Mitochondria Different-Phenotype (%): 4% and 3%
  Population Mitotic Cells (%): 42% and 30%
  Population Normal (%): 100% and 99%
  Population Pyknosed Nuclei (%): 19% and 12%
  Population Tubulin-Different-Phenotype (%): 66% and 79%
[4]
  Population Apoptotic (%): 85%
  Population Fragmented Nuclei (%): 15% and 12%
  Population Healthy Nuclei (%): 41% and 32%
  Population Hoechst High Intensity Objects (%): 0% and 2%
  Population Membrane Permeable-Phenotype (%): 21% and 12%
  Population Mitochondria Different-Phenotype (%): 21% and 12%
  Population Mitotic Cells (%): 15% and 14%
  Population Normal (%): 100% and 97%
  Population Pyknosed Nuclei (%): 43% and 54%
  Population Tubulin-Different-Phenotype (%): 68% and 72%
[5]
  Population Apoptotic (%): 85%
  Population Fragmented Nuclei (%): 30% and 20%
  Population Healthy Nuclei (%): 39% and 65%
  Population Hoechst High Intensity Objects (%): 0%
  Population Membrane Permeable-Phenotype (%): 11% and 2%
  Population Mitochondria Different-Phenotype (%): 5% and 1%
  Population Mitotic Cells (%): 14%
  Population Normal (%): 100% and 99%
  Population Pyknosed Nuclei (%): 30% and 13%
  Population Tubulin-Different-Phenotype (%): 66% and 75%
[6]
  Population Apoptotic (%): 94% and 87%
  Population Fragmented Nuclei (%): 14% and 10%
  Population Healthy Nuclei (%): 11% and 2%
  Population Hoechst High Intensity Objects (%): 5% and 0%
  Population Mitotic Cells (%): 5% and 12%
  Population Normal (%): 94% and 100%
  Population Pyknosed Nuclei (%): 74% and 86%
  Population Tubulin-Different-Phenotype (%): 88% and 100%

## CC1=C(C)C(=O)C(C(CCCCCC(=O)O)c2ccccc2)=C(C)C1=O (stereo unspecified) [SERATRODAST]
[1]
  Population Apoptotic (%): 66% and 64%
  Population Fragmented Nuclei (%): 11% and 5%
  Population Healthy Nuclei (%): 80% and 84%
  Population Hoechst High Intensity Objects (%): 0%
  Population Membrane Permeable-Phenotype (%): 3% and 2%
  Population Mitochondria Different-Phenotype (%): 3% and 0%
  Population Mitotic Cells (%): 33% and 36%
  Population Normal (%): 100%
  Population Pyknosed Nuclei (%): 8% and 9%
  Population Tubulin-Different-Phenotype (%): 100% and 92%
[2]
  Population Apoptotic (%): 75% and 37%
  Population Healthy Nuclei (%): 68% and 84%
  Population Hoechst High Intensity Objects (%): 0%
  Population Membrane Permeable-Phenotype (%): 0% and 1%
  Population Mitochondria Different-Phenotype (%): 0%
  Population Mitotic Cells (%): 25% and 62%
  Population Normal (%): 100%
  Population Pyknosed Nuclei (%): 5% and 11%
  Population Tubulin-Different-Phenotype (%): 80% and 94%
[3]
  Population Apoptotic (%): 75% and 54%
  Population Fragmented Nuclei (%): 7% and 2%
  Population Healthy Nuclei (%): 82% and 88%
  Population Hoechst High Intensity Objects (%): 0%
  Population Membrane Permeable-Phenotype (%): 3%
  Population Mitochondria Different-Phenotype (%): 3% and 1%
  Population Mitotic Cells (%): 25% and 45%
  Population Normal (%): 100%
  Population Pyknosed Nuclei (%): 10% and 8%
  Population Tubulin-Different-Phenotype (%): 100% and 92%
[4]
  Population Apoptotic (%): 50% and 66%
  Population Healthy Nuclei (%): 70% and 88%
  Population Hoechst High Intensity Objects (%): 0%
  Population Membrane Permeable-Phenotype (%): 1% and 2%
  Population Mitochondria Different-Phenotype (%): 1% and 0%
  Population Mitotic Cells (%): 50% and 33%
  Population Normal (%): 100%
  Population Pyknosed Nuclei (%): 6%
  Population Tubulin-Different-Phenotype (%): 92%
[5]
  Population Apoptotic (%): 33% and 43%
  Population Fragmented Nuclei (%): 4% and 3%
  Population Healthy Nuclei (%): 89% and 91%
  Population Hoechst High Intensity Objects (%): 0%
  Population Membrane Permeable-Phenotype (%): 0% and 1%
  Population Mitochondria Different-Phenotype (%): 0%
  Population Mitotic Cells (%): 66% and 56%
  Population Normal (%): 100%
  Population Pyknosed Nuclei (%): 5% and 4%
  Population Tubulin-Different-Phenotype (%): 100% and 94%
[6]
  Population Apoptotic (%): 58%
  Population Fragmented Nuclei (%): 12% and 3%
  Population Healthy Nuclei (%): 79% and 90%
  Population Hoechst High Intensity Objects (%): 0%
  Population Membrane Permeable-Phenotype (%): 0% and 2%
  Population Mitochondria Different-Phenotype (%): 0%
  Population Mitotic Cells (%): 41%
  Population Normal (%): 99%
  Population Pyknosed Nuclei (%): 8% and 6%
  Population Tubulin-Different-Phenotype (%): 89% and 95%
